From ChEMBL document CHEMBL1641377, “Discovery of novel, potent, selective, and orally active human glucagon receptor antagonists containing a pyrazole core” (Bioorg Med Chem Lett, 2011)
Active and inactive are the calls of the source. No cut-off for these calls is given here.

How the values were obtained:
Glucagon receptor [1] = target: Glucagon receptor (Homo sapiens, UniProt P47871); assay: Displacement of [125I]glucagon from human GCGR expressed in CHO cells; type: cell-based
In short: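 Binding inhibition of 125I-glucagon to human GCGR expressed in CHO cell membranes; IC50 reported, n given where replicated.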

[2] = target: T1, Gastric inhibitory polypeptide receptor (Homo sapiens, UniProt P48546); assay: Antagonist activity at human GIPR expressed in CHO cells assessed as inhibition of glucagon-induced cAMP accumulation; type: functional, cell-based
T1 sequence (P48546 whole entry): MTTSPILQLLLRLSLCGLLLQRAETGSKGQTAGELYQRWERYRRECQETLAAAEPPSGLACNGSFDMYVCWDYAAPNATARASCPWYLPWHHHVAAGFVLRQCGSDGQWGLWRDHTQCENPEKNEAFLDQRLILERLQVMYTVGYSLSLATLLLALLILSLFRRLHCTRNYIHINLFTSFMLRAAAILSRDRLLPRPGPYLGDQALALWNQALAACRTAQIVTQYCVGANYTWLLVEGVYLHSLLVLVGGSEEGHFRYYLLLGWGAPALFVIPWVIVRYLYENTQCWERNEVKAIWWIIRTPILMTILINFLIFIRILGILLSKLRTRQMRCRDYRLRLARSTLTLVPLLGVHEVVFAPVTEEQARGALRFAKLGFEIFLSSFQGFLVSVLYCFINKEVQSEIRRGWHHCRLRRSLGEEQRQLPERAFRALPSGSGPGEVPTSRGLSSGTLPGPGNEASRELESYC

Mus musculus [3] = assay: Antidiabetic activity in transgenic mouse expressing human GCGR assessed as inhibition of glucagon-induced blood glucose excursion at 30 mg/kg, po administered 3 hrs before glucagon challenge measured after 48 mins; type: functional, organism-based; design: dose 30 mg/kg
In short: (§1)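 hGCGR transgenic mice (only functional receptor is human GCGR), 9 per group, given compound orally, then glucagon 15 µg/kg IP 60 min later (one arm dosed 30 mpk three hours before challenge); blood glucose monitored at 12, 24, 36 and 48 min after glucagon.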

Mus musculus [4] = assay: Antidiabetic activity in transgenic mouse expressing human GCGR assessed as inhibition of glucagon-induced blood glucose excursion at 30 mg/kg, po administered 60 mins before glucagon challenge measured after 48 mins; type: functional, organism-based; design: dose 30 mg/kg; in short: as §1
Mus musculus [5] = assay: Antidiabetic activity in transgenic mouse expressing human GCGR assessed as inhibition of glucagon-induced blood glucose excursion at 10 mg/kg, po administered 60 mins before glucagon challenge measured after 48 mins; type: functional, organism-based; design: dose 10 mg/kg; in short: as §1
[6] = Drug level in blood of transgenic mouse expressing human GCGR at 10 mg/kg, po after 45 mins; type: ADME, organism-based; design: dose 10 mg/kg, route oral; settings: read-out: Drug uptake
In short: (§2)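 Blood drug concentration sampled in hGCGR transgenic mice during the oral glucagon-challenge pharmacodynamic assay at 45 and 120 min post dose, 10 and 30 mpk groups, n = 3 per group.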

[7] = Drug level in blood of transgenic mouse expressing human GCGR at 10 mg/kg, po after 120 mins; type: ADME, organism-based; design: dose 10 mg/kg, route oral; settings: read-out: Drug uptake; in short: as §2
[8] = Drug level in blood of transgenic mouse expressing human GCGR at 30 mg/kg, po after 120 mins; type: ADME, organism-based; design: dose 30 mg/kg, route oral; settings: read-out: Drug uptake; in short: as §2
[9] = target: Glucagon-like peptide 1 receptor (Homo sapiens, UniProt P43220); assay: Antagonist activity at human GLP1R expressed in CHO cells assessed as inhibition of glucagon-induced cAMP accumulation; type: functional, cell-based
Cytochrome P450 3A4 = Cytochrome P450 3A4 (Homo sapiens, UniProt P08684); assay: Inhibition of CYP3A4; type: ADME
Cytochrome P450 2C9 = Cytochrome P450 2C9 (Homo sapiens, UniProt P11712); assay: Inhibition of CYP2C9; type: ADME
Mus musculus [10] = assay: In vivo occupancy of human GCGR transfected in mouse at 30 mg/kg, po after 1 hr; type: functional
In short: (§3)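 In vivo receptor occupancy measured in hGCGR transgenic mice after oral dosing, at 1 h post-dose (30 and 10 mpk) and in a separate experiment at 1, 3 and 8 h after 10 mpk.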

Mus musculus [11] = assay: In vivo occupancy of human GCGR transfected in mouse at 10 mg/kg, po after 1 hr; type: functional; in short: as §3
Mus musculus [12] = assay: In vivo occupancy of human GCGR transfected in mouse at 10 mg/kg after 8 hrs; type: functional; in short: as §3
Mus musculus [13] = assay: Antihyperglycemic activity in streptozotocin-induced diabetes mouse model assessed as decrease in blood glucose AUC level at 30 mg/kg, po after 4 weeks; type: functional; settings: 672 h
In short: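 Diabetic model: hGCGR transgenic mice on high-fat diet for eight weeks, streptozotocin-treated during the last four weeks; single oral dose, blood glucose AUC over 2–6 h measured.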

[14] = Blood clearance in mouse at 1 mg/kg, iv and 2 mg/kg, po; type: ADME, organism-based
[15] = Plasma clearance in rhesus monkey at 0.5 mg/kg, iv and 2 mg/kg, po; type: ADME, organism-based, Macaca mulatta
[16] = Volume of distribution at steady state in mouse at 1 mg/kg, iv and 2 mg/kg, po; type: ADME, organism-based; settings: in vivo, read-out: Vdss
[17] = Volume of distribution at steady state in rhesus monkey at 0.5 mg/kg, iv and 2 mg/kg, po; type: ADME, organism-based, Macaca mulatta; settings: in vivo, read-out: Vdss
[18] = Half life in mouse at 1 mg/kg, iv and 2 mg/kg, po; type: ADME, organism-based; settings: in vivo
[19] = Half life in rat at 1 mg/kg, iv and 2 mg/kg, po; type: ADME, organism-based; settings: in vivo
[20] = Half life in rhesus monkey at 0.5 mg/kg, iv and 2 mg/kg, po; type: ADME, organism-based, Macaca mulatta; settings: in vivo
Rattus norvegicus = assay: Dose normalized AUC in rat at 2 mg/kg, po; type: ADME, organism-based; design: dose 2 mg/kg, route oral; settings: in vivo
Canis familiaris = assay: Dose normalized AUC in dog at 2 mg/kg, po; type: ADME, organism-based, Canis lupus familiaris; design: dose 2 mg/kg, route oral; settings: in vivo
Rhesus monkey = assay: Dose normalized AUC in rhesus monkey at 2 mg/kg, po; type: ADME, organism-based, Macaca mulatta; design: dose 2 mg/kg, route oral; settings: in vivo
[21] = Cmax in dog at 2 mg/kg, po; type: ADME, organism-based, Canis lupus familiaris; design: dose 2 mg/kg, route oral; settings: in vivo
[22] = Bioavailability in mouse at 1 mg/kg, iv and 2 mg/kg, po; type: ADME, organism-based; settings: in vivo
[23] = Bioavailability in rat at 1 mg/kg, iv and 2 mg/kg, po; type: ADME, organism-based; settings: in vivo
[24] = Bioavailability in rhesus monkey at 0.5 mg/kg, iv and 2 mg/kg, po; type: ADME, organism-based, Macaca mulatta; settings: in vivo
Glucagon receptor [25] = target: Glucagon receptor (Mus musculus, UniProt Q61606); assay: Antagonist activity at mouse GCGR assessed as inhibition of glucagon-induced cAMP accumulation; type: functional
Glucagon receptor [26] = target: Glucagon receptor (Rattus norvegicus, UniProt P30082); assay: Antagonist activity at rat GCGR assessed as inhibition of glucagon-induced cAMP accumulation; type: functional
Uncharacterized protein = Uncharacterized protein (Canis lupus familiaris, UniProt A0A8I3N355); assay: Antagonist activity at dog GCGR assessed as inhibition of glucagon-induced cAMP accumulation; type: functional
[27] = Plasma concentration in rhesus monkey at 0.3 mg/kg, po after 4 hrs; type: ADME, organism-based, Macaca mulatta; design: dose 0.3 mg/kg, route oral
In short: (§4)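 Overnight-fasted rhesus monkeys received the oral dose 4 h before the glucagon challenge (15 µg/kg im, time zero). Plasma drug level was sampled at the time of the challenge (t = 0, n = 4). Plasma glucose was then followed every 10 min and expressed as the change from time zero.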

[28] = Plasma concentration in rhesus monkey at 10 mg/kg, po after 4 hrs; type: ADME, organism-based, Macaca mulatta; design: dose 10 mg/kg, route oral; in short: as §4

Sequence of Cytochrome P450 2C9 (P11712 whole entry): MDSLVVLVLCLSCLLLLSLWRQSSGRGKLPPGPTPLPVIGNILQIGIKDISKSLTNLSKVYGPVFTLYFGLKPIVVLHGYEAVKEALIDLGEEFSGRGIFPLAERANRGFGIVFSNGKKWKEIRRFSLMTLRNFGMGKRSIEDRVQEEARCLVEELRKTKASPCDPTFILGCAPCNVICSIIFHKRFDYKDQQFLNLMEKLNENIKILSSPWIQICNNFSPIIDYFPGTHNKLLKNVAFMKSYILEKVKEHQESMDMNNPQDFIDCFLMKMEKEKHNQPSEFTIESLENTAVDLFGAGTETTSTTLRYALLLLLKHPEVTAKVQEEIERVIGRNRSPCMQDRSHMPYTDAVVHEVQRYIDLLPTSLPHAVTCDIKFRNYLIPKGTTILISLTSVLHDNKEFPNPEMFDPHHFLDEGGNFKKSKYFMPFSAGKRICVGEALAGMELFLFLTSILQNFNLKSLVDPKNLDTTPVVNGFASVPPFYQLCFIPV
Sequence of Glucagon receptor (Mus musculus, UniProt Q61606) (Q61606 whole entry): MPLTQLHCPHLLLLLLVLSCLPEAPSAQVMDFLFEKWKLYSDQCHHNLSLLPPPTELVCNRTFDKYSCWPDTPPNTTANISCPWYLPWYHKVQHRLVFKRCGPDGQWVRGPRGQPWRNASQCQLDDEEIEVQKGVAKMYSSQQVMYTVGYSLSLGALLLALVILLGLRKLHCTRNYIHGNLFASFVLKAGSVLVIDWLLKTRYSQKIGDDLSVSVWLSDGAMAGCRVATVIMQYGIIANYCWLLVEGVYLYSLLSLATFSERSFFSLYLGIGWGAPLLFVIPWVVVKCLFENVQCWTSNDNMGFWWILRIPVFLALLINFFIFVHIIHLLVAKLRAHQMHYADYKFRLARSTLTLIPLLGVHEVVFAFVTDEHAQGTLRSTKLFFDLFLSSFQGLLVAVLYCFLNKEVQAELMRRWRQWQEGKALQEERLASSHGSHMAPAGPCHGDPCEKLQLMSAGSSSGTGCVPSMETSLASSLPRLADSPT
Sequence of Glucagon receptor (Rattus norvegicus, UniProt P30082) (P30082 whole entry): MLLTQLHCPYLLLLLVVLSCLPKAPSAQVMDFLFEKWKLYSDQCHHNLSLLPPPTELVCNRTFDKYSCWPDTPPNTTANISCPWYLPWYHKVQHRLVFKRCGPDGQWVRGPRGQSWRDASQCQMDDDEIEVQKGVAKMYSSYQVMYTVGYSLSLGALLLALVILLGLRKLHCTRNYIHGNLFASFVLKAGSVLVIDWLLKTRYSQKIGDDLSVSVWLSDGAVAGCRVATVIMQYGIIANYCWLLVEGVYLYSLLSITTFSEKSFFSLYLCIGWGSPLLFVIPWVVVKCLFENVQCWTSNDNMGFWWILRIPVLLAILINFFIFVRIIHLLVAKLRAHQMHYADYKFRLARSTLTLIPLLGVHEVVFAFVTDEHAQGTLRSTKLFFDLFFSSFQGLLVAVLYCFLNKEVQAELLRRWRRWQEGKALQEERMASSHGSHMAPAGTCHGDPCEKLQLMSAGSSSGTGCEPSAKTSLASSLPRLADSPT
Sequence of Cytochrome P450 3A4 (P08684 whole entry): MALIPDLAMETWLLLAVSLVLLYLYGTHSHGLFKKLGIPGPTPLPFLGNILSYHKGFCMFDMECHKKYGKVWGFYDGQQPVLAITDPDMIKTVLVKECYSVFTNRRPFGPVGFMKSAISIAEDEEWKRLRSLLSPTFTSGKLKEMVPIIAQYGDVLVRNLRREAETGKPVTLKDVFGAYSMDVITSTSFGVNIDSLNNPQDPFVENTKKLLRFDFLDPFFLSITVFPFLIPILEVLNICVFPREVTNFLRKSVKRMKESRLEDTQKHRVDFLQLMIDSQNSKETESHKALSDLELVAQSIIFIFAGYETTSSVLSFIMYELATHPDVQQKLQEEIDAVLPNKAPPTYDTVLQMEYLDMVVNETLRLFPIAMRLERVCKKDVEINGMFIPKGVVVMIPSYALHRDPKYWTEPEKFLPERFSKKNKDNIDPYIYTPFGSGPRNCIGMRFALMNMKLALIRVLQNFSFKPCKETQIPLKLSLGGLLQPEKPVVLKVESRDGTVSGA
Sequence of Uncharacterized protein (A0A8I3N355 whole entry): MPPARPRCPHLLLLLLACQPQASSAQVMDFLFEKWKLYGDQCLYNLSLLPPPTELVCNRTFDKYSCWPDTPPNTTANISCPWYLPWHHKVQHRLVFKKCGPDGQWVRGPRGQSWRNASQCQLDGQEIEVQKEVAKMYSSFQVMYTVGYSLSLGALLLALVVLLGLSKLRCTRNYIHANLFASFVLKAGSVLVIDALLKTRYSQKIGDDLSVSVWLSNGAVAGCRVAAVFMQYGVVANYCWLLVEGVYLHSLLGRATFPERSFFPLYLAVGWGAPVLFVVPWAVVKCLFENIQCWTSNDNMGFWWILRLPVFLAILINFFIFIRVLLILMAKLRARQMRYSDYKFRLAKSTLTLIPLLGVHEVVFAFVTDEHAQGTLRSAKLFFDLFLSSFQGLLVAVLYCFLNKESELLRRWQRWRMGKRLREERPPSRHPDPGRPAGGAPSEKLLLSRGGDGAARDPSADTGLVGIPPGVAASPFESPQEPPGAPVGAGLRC
Sequence of Glucagon-like peptide 1 receptor (P43220 whole entry): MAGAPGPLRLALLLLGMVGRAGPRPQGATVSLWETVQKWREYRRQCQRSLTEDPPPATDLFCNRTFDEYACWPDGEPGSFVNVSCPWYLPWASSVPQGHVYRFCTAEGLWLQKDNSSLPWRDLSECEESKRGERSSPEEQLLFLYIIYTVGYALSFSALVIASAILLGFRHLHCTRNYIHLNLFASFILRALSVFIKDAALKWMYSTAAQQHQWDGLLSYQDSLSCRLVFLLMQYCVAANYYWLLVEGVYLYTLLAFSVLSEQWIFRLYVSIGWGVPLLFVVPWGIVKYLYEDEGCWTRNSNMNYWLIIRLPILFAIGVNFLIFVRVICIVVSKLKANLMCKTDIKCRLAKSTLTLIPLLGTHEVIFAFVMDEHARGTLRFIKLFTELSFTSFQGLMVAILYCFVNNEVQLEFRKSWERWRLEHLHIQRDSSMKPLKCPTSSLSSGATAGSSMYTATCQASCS
Sequence of Glucagon receptor (Homo sapiens, UniProt P47871) (P47871 whole entry): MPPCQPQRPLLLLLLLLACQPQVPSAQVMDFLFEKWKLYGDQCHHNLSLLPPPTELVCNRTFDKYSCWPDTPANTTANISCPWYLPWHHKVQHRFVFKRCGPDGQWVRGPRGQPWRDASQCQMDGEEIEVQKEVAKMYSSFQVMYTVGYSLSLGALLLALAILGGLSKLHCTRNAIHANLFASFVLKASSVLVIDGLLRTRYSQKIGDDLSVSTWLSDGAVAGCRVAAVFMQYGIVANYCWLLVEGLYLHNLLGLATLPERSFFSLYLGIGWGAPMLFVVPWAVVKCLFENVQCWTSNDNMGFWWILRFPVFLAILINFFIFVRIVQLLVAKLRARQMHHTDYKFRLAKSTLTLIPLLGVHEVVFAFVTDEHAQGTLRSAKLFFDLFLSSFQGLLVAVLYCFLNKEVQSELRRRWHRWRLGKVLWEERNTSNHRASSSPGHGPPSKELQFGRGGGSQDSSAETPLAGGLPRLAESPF

O=C(O)CCNC(=O)c1ccc(Cn2nc(-c3cc(Cl)cc(Cl)c3)cc2-c2ccc(OC(F)(F)F)cc2)cc1
IC50 (Glucagon receptor [1]): 84 nM | IC50 [2]: 7500 nM | inhibition (Mus musculus [3]): Active | inhibition (Mus musculus [4]): Active | inhibition (Mus musculus [5]): Active | concentration at 0.75 h [6]: 3.55 µM | concentration at 2 h [7]: 3.35 µM | concentration at 2 h [8]: 14.2 µM | IC50 [9]: > 10000 nM | IC50 (Cytochrome P450 3A4): 39000 nM | IC50 (Cytochrome P450 2C9): 5800 nM | Activity (Mus musculus [10]): 87% | Activity (Mus musculus [11]): 51% | Activity (Mus musculus [12]): 51% | inhibition in vivo at 30 mg/kg (Mus musculus [13]): 37% | clearance [14]: 6.1 mL/min/kg | clearance [15]: 0.68 mL/min/kg | Vd [16]: 1.1 L/kg | Vd [17]: 0.55 L/kg | half-life [18]: 2.3 h | half-life [19]: 6.5 h | half-life [20]: 10 h | AUC (Rattus norvegicus): 11 µM·kg·h/mg | AUC (Canis familiaris): 27 µM·kg·h/mg | AUC (Rhesus monkey): 30 µM·kg·h/mg | Cmax [21]: 7.7 µM | bioavailability [22]: 15% | bioavailability [23]: 57% | bioavailability [24]: 68% | IC50 (Glucagon receptor [25]): 2000 nM | IC50 (Glucagon receptor [26]): 2600 nM | IC50 (Uncharacterized protein): 400 nM | concentration at 4 h [27]: 0.13 µM | concentration at 4 h [28]: 8.8 µM
